Four molecules from ChEMBL document CHEMBL2380272, “Biological evaluation of bisbenzaldehydes against four Mycobacterium species” (Eur J Med Chem, 2013) can be followed below.

The test system of assay [1] is Mycobacterium tuberculosis. The assay can be described thus: Antimycobacterial activity against multidrug-resistant Mycobacterium tuberculosis LAM-1 clinical isolate assessed as growth inhibition after 6 days by BACTEC 460-TB method. It is filed as functional. Particulars: LAM-1, 144 h. In short, it runs like this:
(§1)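 BACTEC 460-TB radiometric assay measuring 14CO2 from 14C-palmitic acid. The MDR LAM-1 isolate was precultured to growth index 300, then inoculated into a fresh vial with compound dilutions made in 7H9 + 10% OADC. Final concentrations were 0.4–1.2 µM. GI was read daily. MIC90 and MIC99 came from comparison with untreated controls diluted 10- and 100-fold. A 0.1 µg/mL isoniazid culture served as the resistance control.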

Assay [2] deals with Mycobacterium tuberculosis. Description: Antimycobacterial activity against multidrug-resistant Mycobacterium tuberculosis LAM-1 clinical isolate assessed as growth inhibition at 1 to 1.2 uM after 6 days by BACTEC 460-TB method relative to 10 to 100 times diluted untreated control. It is filed as functional. Summed up: as §1

Usually MIC90 stands for an inhibitory concentration at the 90% level, which refers to growth in some studies and to a panel of isolates in others.

Each structure is given as a SMILES string. ≈ marks a conversion by molar mass, not a printed value.

For `O=Cc1ccc(OCCCCCCCCCOc2ccc(C=O)cc2)cc1`, in assay [1], the MIC90 was found to be 0.6 µM (≈ 0.221 µg/mL). As for `O=Cc1ccc(OCCCCCCCCCCOc2ccc(C=O)cc2)cc1`, in assay [1], the MIC90 was determined as 0.6 µM (≈ 0.229 µg/mL). As for `O=Cc1ccc(OCCCCCCCCCCCOc2ccc(C=O)cc2)cc1`, in assay [1], the MIC90 is 0.6 µM (≈ 0.238 µg/mL). In assay [2], the “growth inhibition (GI)” value amounted to 99%. For `O=Cc1ccc(OCCCCCCCCCCCCOc2ccc(C=O)cc2)cc1` the same measures were 0.4 µM (≈ 0.164 µg/mL) and 99%.
